Measured values as given in ChEMBL document CHEMBL3526035, “Role of the intestinal peptide transporter PEPT1 in oseltamivir absorption: in vitro and in vivo studies” (Drug Metab Dispos, 2012).

Tests used:
[1] = Drug excretion in healthy human urine assessed as unchanged drug level at 150 mg, po administered as single dose by HPLC-tandem mass spectrometry under fasting conditions; format: ADME, organism-based; details: read-out: Drug excretion
Outline: (§1)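 Open-label crossover in 18 healthy volunteers (9 male, 9 female, mean age 26). Each received marketed oseltamivir 150 mg orally, once fasted from midnight and once after a high-fat, high-calorie breakfast, with a 7-10 day washout. Plasma and urine collected over 0-72 h and analysed by HPLC-MS/MS. AUC and Cmax compared after log transformation.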

[2] = AUC(0 to 24 hrs) in healthy human at 150 mg, po administered as single dose by HPLC-tandem mass spectrometry under fasting conditions; format: ADME, organism-based; set-up: dose 150 mg, time < 24 hr, route oral; details: plasma; outline: as §1
[3] = AUC(0 to 5 hrs) in juvenile fasted Sprague-Dawley rat at 30 mg/kg, po administered as 125 mM aqueous Gly-Sar solution by HPLC-tandem mass spectrometry; format: ADME, organism-based; set-up: time < 5 hr, dose 30 mg/kg, route oral; details: plasma
Outline: (§2)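 7-day-old Sprague-Dawley pups (9.7-18.9 g, both sexes), 15 per group. Given 30 mg/kg by oral gavage (10 ml/kg); breast-fed pups stayed with dams, fasted pups were removed 8 h before dosing. Blood taken by cardiac puncture under isoflurane at 0.25, 0.5, 1, 2 and 5 h, n=3 per time point (composite design). Dichlorvos-treated plasma assayed by LC-MS/MS; AUC0-5h by noncompartmental analysis.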

[4] = Apparent oral clearance in healthy human at 150 mg, po administered as single dose by HPLC-tandem mass spectrometry under fasting conditions; format: ADME, organism-based; details: in vivo; outline: as §1
[5] = Cmax in adult fasted Sprague-Dawley rat at 30 mg/kg, po administered as water solution by HPLC-tandem mass spectrometry; format: ADME, organism-based; set-up: dose 30 mg/kg, route oral; details: in vivo
Outline: (§3)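 Adult cannulated Sprague-Dawley rats, fasted (from 6 h predose) or fed, dosed orally at 30 mg/kg (10 ml/kg), 3 per group. Serial jugular plasma with dichlorvos stabilisation, measured by LC-MS/MS. Cmax read graphically from the concentration-time profile.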

[6] = Cmax in adult fed Sprague-Dawley rat at 30 mg/kg, po administered as 125 mM aqueous Gly-Sar solution by HPLC-tandem mass spectrometry; format: ADME, organism-based; set-up: dose 30 mg/kg, route oral; details: in vivo; outline: as §3
[7] = Cmax in juvenile fasted Sprague-Dawley rat at 30 mg/kg, po administered as solution in bovine milk by HPLC-tandem mass spectrometry; format: ADME, organism-based; set-up: dose 30 mg/kg, route oral; details: in vivo; outline: as §2
[8] = AUC(0 to infinity) in adult fasted Sprague-Dawley rat at 30 mg/kg, po administered as 125 mM aqueous Gly-Sar solution by HPLC-tandem mass spectrometry; format: ADME, organism-based; set-up: time infinity, dose 30 mg/kg, route oral; details: plasma
Outline: (§4)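 Adult male Sprague-Dawley rats (243-283 g), jugular-cannulated, fasted from 6 h before dosing through the 6-h study. Given 30 mg/kg orally (free base) at 10 ml/kg, n=3/group. Blood sampled at 0.25-6 h into K2EDTA with dichlorvos esterase inhibitor. Plasma assayed by LC-MS/MS (0.1-500 μg/l). Noncompartmental analysis: linear-trapezoid AUC; infinity extrapolation via log-linear terminal λz.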

[9] = Terminal half life in healthy human at 150 mg, po administered as single dose by HPLC-tandem mass spectrometry under fed conditions; format: ADME, organism-based; details: in vivo, read-out: beta t1/2 (converted)
Outline: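 Open-label crossover food-effect study in 18 healthy volunteers (9 male, 9 female, mean age 26). Each received a single 150 mg oral dose of the marketed formulation, once fasting from midnight and once after a high-fat, high-calorie breakfast, separated by a 7–10 day washout. Plasma and urine were collected over 0–72 h and assayed by HPLC-MS/MS for oseltamivir and carboxylate.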

[10] = Drug uptake in CHOK1 cells at pH 5 by HPLC coupled with radiodetection analysis; format: ADME, cell-based, Cricetulus griseus; details: chinese hamster, cho-k1, pH 5
[11] = AUC(0 to infinity) in adult fed Sprague-Dawley rat at 30 mg/kg, po administered as 125 mM aqueous Gly-Sar solution by HPLC-tandem mass spectrometry; format: ADME, organism-based; set-up: time infinity, dose 30 mg/kg, route oral; details: plasma
Outline: (§5)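 Sprague-Dawley males, 7-8 weeks, 243-283 g, jugular-cannulated, 3 days' recovery; fed (chow ad libitum). Single oral dose of 30 mg/kg (free base) at 10 ml/kg; 3 rats/group. Jugular blood taken at 0.25-24 h into K2EDTA with dichlorvos, kept on ice. Plasma analysed by validated LC-MS/MS (0.1-500 μg/l). Noncompartmental analysis; AUC by linear trapezoid, AUC0-∞ extrapolated using λz.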

[12] = AUC(0 to infinity) in healthy human at 150 mg, po administered as single dose by HPLC-tandem mass spectrometry under fed conditions; format: ADME, organism-based; set-up: dose 150 mg, time infinity, route oral; details: plasma; outline: as §1
[13] = Drug uptake in CHOK1 cells expressing human PEPT1 incubated for 30s to 15 mins by HPLC coupled with radiodetection analysis; format: ADME, cell-based, Cricetulus griseus; details: chinese hamster, cho-k1, 0.25 h
Outline: (§6)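 Accumulation of [14C]oseltamivir or its carboxylate in CHO-PEPT1 versus CHO-K1 cells. Conditions varied: KH buffer (with MES) or Hanks' balanced salt solution, pH 5 or 6 readjusted after substrate addition, 30 s to 15 min at 37°C. Uptake was quenched with ice-cold PBS-BSA, followed by Triton X-100 lysis, scintillation counting, and BCA protein normalization. HPLC-radiodetection checked ester stability.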

[14] = Apparent oral clearance in healthy human at 150 mg, po administered as single dose by HPLC-tandem mass spectrometry under fed conditions; format: ADME, organism-based; details: in vivo; outline: as §1
[15] = AUC(0 to infinity) in healthy human at 150 mg, po administered as single dose by HPLC-tandem mass spectrometry under fasting conditions; format: ADME, organism-based; set-up: dose 150 mg, route oral, time infinity; details: plasma; outline: as §1
[16] = Cmax in healthy human at 150 mg, po administered as single dose by HPLC-tandem mass spectrometry under fed conditions; format: ADME, organism-based; set-up: dose 150 mg, route oral; details: in vivo; outline: as §1
[17] = Drug uptake in CHOK1 cells expressing human PEPT1 at pH 5 by HPLC coupled with radiodetection analysis; format: ADME, cell-based, Cricetulus griseus; details: chinese hamster, cho-k1, pH 5; outline: as §6
[18] = Tmax in juvenile fasted Sprague-Dawley rat at 30 mg/kg, po administered as 125 mM aqueous Gly-Sar solution by HPLC-tandem mass spectrometry; format: ADME, organism-based; set-up: dose 30 mg/kg, route oral; details: in vivo
Outline: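 Seven-day-old Sprague-Dawley pups, males and females, 15 per group, were gavaged with 30 mg/kg (10 ml/kg). Breast-fed pups stayed with their dams; fasted pups were removed from 8 h predose through 5 h. Cardiac blood was drawn under isoflurane at 0.25, 0.5, 1, 2 and 5 h (composite, n=3/time point), with dichlorvos added. Plasma was analyzed by HPLC-MS/MS and Tmax read graphically.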

[19] = AUC(0 to infinity) in adult fasted Sprague-Dawley rat at 30 mg/kg, po administered as water solution by HPLC-tandem mass spectrometry; format: ADME, organism-based; set-up: time infinity, dose 30 mg/kg, route oral; details: plasma; outline: as §4
[20] = Drug uptake in CHOK1 cells expressing human PEPT1 by HPLC coupled with radiodetection analysis in presence of KH and Hanks' balanced salt solution; format: ADME, cell-based, Cricetulus griseus; details: chinese hamster, cho-k1; outline: as §6
[21] = AUC(0 to 6 hrs) in adult fed Sprague-Dawley rat at 30 mg/kg, po administered as water solution by HPLC-tandem mass spectrometry; format: ADME, organism-based; set-up: time < 6 hr, dose 30 mg/kg, route oral; details: plasma; outline: as §5
[22] = AUC(0 to infinity) in adult fed Sprague-Dawley rat at 30 mg/kg, po administered as solution in bovine milk by HPLC-tandem mass spectrometry; format: ADME, organism-based; set-up: time infinity, dose 30 mg/kg, route oral; details: in vivo; outline: as §5
[23] = Tmax in adult fed Sprague-Dawley rat at 30 mg/kg, po administered as water solution by HPLC-tandem mass spectrometry; format: ADME, organism-based; set-up: dose 30 mg/kg, route oral; details: in vivo
Outline: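 Cannulated adult male Sprague-Dawley rats with chow ad libitum, 3 per vehicle, were given oral 30 mg/kg (10 ml/kg). Plasma analysis was by HPLC-MS/MS, with Tmax taken graphically from concentration-time profiles.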

Row | dose excreted [1] [%] | AUC(0-t) at 24 h [2] [ng·h/mL] | AUC(0-t) at 5 h [3] [ng·h/mL] | CL/F [4] [mL/min] | Cmax [5] [ng/mL] | Cmax [6] [ng/mL] | Cmax [7] [ng/mL] | AUC(0-inf) [8] [ng·h/mL] | half-life [9] [h] | Drug uptake [10] | AUC(0-inf) [11] [ng·h/mL] | AUC(0-inf) [12] [ng·h/mL] | Drug uptake [13] | CL/F [14] [mL/min] | AUC(0-inf) [15] [ng·h/mL] | Cmax [16] [ng/mL] | Drug uptake [17] | Tmax [18] [h] | AUC(0-inf) [19] [ng·h/mL] | Drug uptake [20] | Compound | further results
1 | 58.5 | 5540 | 10900 | 371 | 2290 | 693 | 2460 | 8860 | 8.2 | Active | 4870 | 6070 | Active | 385 | 6220 | 441 | Active | 2 | 6140 | Active | CCC(CC)O[C@@H]1C=C(C(=O)O)C[C@H](N)[C@H]1NC(C)=O [OSELTAMIVIR CARBOXYLATE] | AUC(0-t) at 6 h [21]: 3540 ng·h/mL; AUC(0-inf) [22]: 6340 ng·h/mL; Tmax [23]: 0.75 h
2 | 3.09 | 238 | 27100 | 13000 | 1690 | 926 | 7990 | 3810 | 2.15 | Active | 2840 | 287 | Active | 9540 | 244 | 101 | Active | 0.5 | 2710 | Active | CCOC(=O)C1=C[C@@H](OC(CC)CC)[C@H](NC(C)=O)[C@@H](N)C1 [OSELTAMIVIR] | AUC(0-t) at 6 h [21]: 2200 ng·h/mL; AUC(0-inf) [22]: 2810 ng·h/mL; Tmax [23]: 0.41 h
